The text below walks through data of ChEMBL document CHEMBL4513216, “Probing the Open Global Health Chemical Diversity Library for Multistage-Active Starting Points for Next-Generation Antimalarials” (ACS Infect Dis, 2020).

SMILES strings stand for the structures.

The nature of this data set: Toxicity liver stage against HepG2, at 10uM. Type of data set: cell-based. Further details: test concentration 10 uM, cell line HepG2-A16-CD81EGFP. As to conditions: human, HepG2-A16-CD81EGFP cells; read-out: INHIBITION
The gist of the method: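 Uninfected HepG2-A16-CD81EGFP cells, 3 × 10^3 per well, 1536-well, plated on prespotted compound at 10 μM final, parasite-free screening media added to match infected plates; puromycin 10 μM positive, DMSO 0.5% negative; run in parallel with 48 h PbLuc assay at 37 °C, 5% CO2; viability by CellTiter-Glo luminescence, normalized to controls.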

Regarding `OCCCN1CCCC1c1cccc(Br)c1` (configuration not stated), the cytotoxicity at 10 µM turned out to be 5.71%.
In the case of `COc1cc(S(=O)(=O)N2CCc3ccccc32)cc(C(=O)O)c1OC`, the cytotoxicity at 10 µM is -7.54%.
As for `CCCn1nnnc1CN(c1ccc(N2CCOCC2)cc1)C(C)C`, the cytotoxicity at 10 µM was 6.8%.
With `COC(=O)NC1(C(=O)NCc2ccc(-c3ccn[nH]3)cc2)CCCC1`, the cytotoxicity at 10 µM is -7.65%.
With `Cc1cc(CN2C[C@H]3CCC[C@@]3(COCC3CCOCC3)C2)no1` the figure was 0.073%; with `CCS(=O)(=O)N1CCC(OCCCc2ccccc2)C1` (configuration not stated), 8.59%; with `CCC(CC)C(O)CNC(=O)Nc1cccc(-c2nccn2C)c1` (configuration not stated), -1.39%.
Regarding `CC(=O)NCC1CCN(C(=O)NCCOc2ccc3c(c2)CCC3)CC1`, the cytotoxicity at 10 µM is -5.31%.
`Cc1cccc(NC(=O)C2CCCN2C(=O)c2ccco2)c1C` (configuration not stated): the cytotoxicity at 10 µM is -2.59%.
To `Cc1ccc(S(=O)(=O)Cc2noc([C@@H]3C[C@@H](O)CN3C)n2)cc1` belongs 0.847%.
For the compound `Cc1ccccc1C1(C(=O)N2CCCC(n3cncn3)C2)CC1` (configuration not stated), the cytotoxicity at 10 µM is -4.37%.
For the compound `COc1cc2cc(C(=O)O)n(C)c2cc1OC`, the cytotoxicity at 10 µM worked out at 1.03%.
To `N#Cc1ccc(N2CC3(CCN(c4nccs4)C3)C2)nc1` belongs -12.5%; to `O=c1cc2c(nn1CN1CCC(c3ccccc3)CC1)CCC2`, -8.49%.
For the compound `Cc1cnn(CC(C)NCc2ccc(C#N)cc2)c1` (configuration not stated), the cytotoxicity at 10 µM is -11.8%.
To `CN(C)Cc1nn(C)c2c1CCN(C(=O)c1cccnc1)C2` belongs 6.24%; to `Cc1cccc(-n2cc3[nH]c(=O)[nH]n3c2=O)c1`, 2.48%; to `Cc1cccc(NC(=O)N2CCN(Cc3nnc(C(C)C)o3)CC2)c1`, -1.02%.
Regarding `O=C(C1CCCC1)N1CC2(CCN(C3COC3)C2)Cc2ccccc21` (configuration not stated), the cytotoxicity at 10 µM is 10.1%.
`O=C(c1cccc2cc[nH]c12)N1CCC2(CCOC2)C1` (configuration not stated): the cytotoxicity at 10 µM is -152%.
With `CC(C(=O)N1CCn2cncc2C1)N1CCCC1` (configuration not stated) the figure was 6.38%; with `COc1cccc(Cl)c1C(C(=O)O)N1CCC(O)(c2cccnc2)CC1` (configuration not stated), 6.03%; with `O=C(Cc1ccc(F)cc1)NCCNCc1cccc(O)c1`, -10.4%.
With `Cc1ncc(CN2CC[C@@](C)(O)[C@H](Oc3cccc(F)c3)C2)cn1` the figure was -13.4%; with `O[C@H]1CC[C@@H](Cc2cc(-c3ccc(F)cc3)on2)O[C@@H]1CNCC1CC1`, -6.4%; with `CCOc1cc(C)ccc1NC(=O)N(C)Cc1cnn(C)c1`, -7.15%.
With `Cc1ccccc1CN(Cc1ccccn1)C(=O)CNS(C)(=O)=O` the figure was 1.48%; with `COc1ncc(NC(=O)Nc2cc(C)ccc2OC)cn1`, 2.76%.
Regarding `Cc1ccoc1C(=O)N1CC(C(=O)N2CCOCC2)C2(CCOCC2)C1` (configuration not stated), the cytotoxicity at 10 µM is -1.2%.
To `Fc1cnc(N2CC[C@@H](N3CCOCC3)[C@@H]2Cc2cccnc2)nc1` belongs 11.7%.
With `CCS(=O)(=O)CCNC(=O)NC(C)c1cc(C)sc1C` (configuration not stated) the figure was -3.4%.
To `Cc1nn(CC(=O)N2CCN(c3ccncc3)CC2)c(C)c1Cl` belongs -17.8%.
On to `c1ccc([C@@H]2CN(Cc3cccnc3)C[C@H]2c2cc[nH]n2)cc1`, for which the cytotoxicity at 10 µM was -4.24%.
Take `CO[C@H]1CN(C(=O)c2cc3ccccc3[nH]2)CC[C@H]1N`: the cytotoxicity at 10 µM is 11%.
As to `Cc1nn(C)c2nc(-c3ccccn3)nc(NCCCOC(C)C)c12`, the cytotoxicity at 10 µM was determined as 1.5%.
Take `O=C(Nc1ccccn1)c1cncc(C2CCNCC2)n1`: the cytotoxicity at 10 µM was -0.0757%.
To `CC(C)CN1CC(O)CN(S(=O)(=O)c2ccccc2)CC1=O` (configuration not stated) belongs 1.74%; to `Clc1cc(NCc2ncc[nH]2)nc2[nH]ccc12`, 6.68%.
With `CN1[C@@H](C(=O)NCC2CC2)C[C@H]2CN(Cc3ccsc3)C[C@H]21` the figure was -0.213%; with `CCN(CCN1CCCCCC1)C(=O)c1cnc(-c2cccnc2)nc1`, 11.4%.
`Cc1nn(-c2ccccc2)c(C)c1-c1ccnc(N2CCC(O)CC2)n1`: the cytotoxicity at 10 µM was -1.74%.
For the compound `CCc1[nH]ncc1C(=O)N1CCCC(n2ccnc2C)C1` (configuration not stated), the cytotoxicity at 10 µM was -10.5%.
On to `CS(=O)(=O)Nc1ccc(-n2c(CCCO)nc3ccccc32)cn1`, for which the cytotoxicity at 10 µM is -3.14%.
To `NC(=O)c1cnc(NC2CC2)nc1CCNC(=O)CC1CCCC1` belongs 3.29%; to `Cc1cccc(NC(=O)NCC2(N3CCOCC3)CCSC2)c1` (configuration not stated), 5.02%; to `CCNC(=O)CN1CCC(c2cc(OC)cc(OC)c2)C1` (configuration not stated), -5.66%.
With `O=C(NCC1CC1)C1CN(Cc2ccncc2)Cc2ccnn2C1` (configuration not stated) the figure was -0.902%; with `O=C(c1cc(-c2ccco2)nc2c(Cl)cccc12)N1CC[C@H]2CNC[C@H]21`, -3.29%; with `COCCNc1ccccc1CNC(=O)C1CCCOC1` (configuration not stated), -8.3%.
To `Cc1cnn(C2CN(Cc3nc4cc(Cl)ccc4n3C)C2)c1` belongs -1.16%; to `C1=C(CNC2CCc3ncnn3C2)COc2ccccc21` (configuration not stated), -2.28%; to `c1cc(C2CCCN2CC2CCCCC2)n[nH]1` (configuration not stated), -1.83%.
For `N#Cc1cccc(NC2CC(=O)N(CCCc3ccccc3)C2)n1` (configuration not stated), the cytotoxicity at 10 µM was 5.82%.
To `CCN1CC(Oc2ccc(Cl)cc2)=NC(SCC(=O)c2ccccc2)=N1` belongs 0.515%; to `Cn1cc(N2CC3(CCN(CC4CC4)CC3)OCC2=O)cn1`, -6.86%; to `Cc1ccc(N2C[C@@H]3OCCN(Cc4c(C)noc4C)[C@@H]3C2)nn1`, -1.62%.
For `Nc1nccc(N2CCC(c3cc(Cc4ccccc4)n[nH]3)CC2)n1`, the cytotoxicity at 10 µM was 38.9%.
With `CC(C)C(=O)N1CCC2(CCN2CC2CC2)C1` (configuration not stated) the figure was 8.98%.
With `CC(C(=O)Nc1ccnn1C(C)C)N1CCN(Cc2ccccc2)CC1` (configuration not stated) the figure was -7.55%; with `CC(C)Cc1cc(C(=O)NCCN2CCCS2(=O)=O)[nH]n1`, -7.39%.
Take `NC(=O)Cc1ccc(NC(=O)C2CCOCC2)cc1`: the cytotoxicity at 10 µM is -1.2%.
As to `CC(=O)N1CCC(N2CCN3C(=O)N(Cc4ccccn4)C[C@H]3C2)CC1`, the cytotoxicity at 10 µM amounted to 2.26%.
In the case of `CC(C)OCc1noc(C2CCOC2)n1` (configuration not stated), the cytotoxicity at 10 µM was 1.19%.
For `CSc1ccc(CNC(c2ccccc2)c2nccn2C)cc1` (configuration not stated), the cytotoxicity at 10 µM turned out to be 2.39%.
With `CS(=O)(=O)N1CCO[C@@H]2CCN(C(=O)c3cccs3)CC[C@H]21`, the cytotoxicity at 10 µM is -2.35%.
On to `CC(=O)NCCc1ccc(S(=O)(=O)N(C)C(C)CC(C)C)s1` (configuration not stated), for which the cytotoxicity at 10 µM was -1.88%.
Turning to `Cc1[nH]c2c(F)cccc2c1CC(=O)N1CCN(C2CCSCC2)CC1`, the cytotoxicity at 10 µM is 4.82%.
To `Cc1ccc(OC2(C(=O)O)CCN(C/C=C/c3ccco3)CC2)c(C)n1` belongs 0.449%; to `CCOc1ccccc1C(=O)NCCC(O)c1ccoc1` (configuration not stated), -16.4%; to `COCC(=O)N1C[C@@H]2CCCO[C@@H]2[C@H](N(C)Cc2ccco2)C1`, -0.704%.
Regarding `CC(C)C[C@H](N)C(=O)N1CC2(CCNCC2)c2cc(Cl)ccc21`, the cytotoxicity at 10 µM was -8.34%.
For the compound `Cn1ncc2c1C(COCC1CC1)CN(C(=O)c1cscn1)C2` (configuration not stated), the cytotoxicity at 10 µM was -76%.
`CC(C)Cc1noc(CN2CCN(c3nccs3)CC2)n1`: the cytotoxicity at 10 µM worked out at 0.607%.
For the compound `CN(CC(=O)N1CCc2[nH]c3ccccc3c2C1)CC1OCCO1`, the cytotoxicity at 10 µM is -1.63%.
As to `CNc1nc(CNC(=O)Nc2cccc(C(C)OC)c2)cs1` (configuration not stated), the cytotoxicity at 10 µM was -13.3%.
To `Cc1nc2n(n1)CC(NCc1nc(C)c(C)o1)CC2` (configuration not stated) belongs -0.925%; to `Cc1cccc(CN2Cc3[nH]nc(COCc4nccs4)c3C2)n1`, -7.12%.
With `O=C(C1CCOC1)N1CCc2ncnc(C3CC3)c2CC1` (configuration not stated) the figure was -2.62%; with `Cc1cc(C(=O)NCCN2CCC(C)CC2)nn1C(C)(C)C`, 13.3%.
To `CC(C)CC(=O)N1CCN(Cc2csc(-c3ncccn3)n2)CC1` belongs 8.61%; to `Cc1ccc(C)c(S(=O)(=O)CCN2CCc3c(ncn3C)C2)c1`, -12.5%.
In the case of `CCNC(=O)NCc1ccc(-n2ccc(C(F)(F)F)n2)cc1`, the cytotoxicity at 10 µM is -4.7%.
To `Cc1cc(C)nc(N2CCC(CNC(=O)c3ccccn3)CC2)n1` belongs -18.9%; to `CC(C)N(C(=O)Cn1nc2n(c1=O)CCCCC2)C1CCC1`, -7.62%.
To `O=C(c1cccc(N2CCCC2=O)c1)N1CCCC(n2cncn2)C1` (configuration not stated) belongs -12%.
With `Cc1cc(C)n(CCCN(CCN2CCOCC2)Cc2ccco2)n1` the figure was 8.97%; with `CC(=O)NCCCc1ncnn1-c1cccc(Cl)c1`, 0.254%.
On to `CC(=O)c1ccc(OCC(C)O)cc1O` (configuration not stated), for which the cytotoxicity at 10 µM is -8.02%.
Regarding `OC1(CNc2ccccc2)CCNCC1`, the cytotoxicity at 10 µM was -1.9%.
To `O=C(Nc1nnc(C(F)F)s1)NC(CCO)c1cccs1` (configuration not stated) belongs -3.44%; to `Cc1cc(N2CCC3(CCC(=O)N(CCO)C3)CC2)nc(N(C)C)n1`, -4.78%; to `O=C(CCNc1ncc2c(n1)CCN2c1ccccc1)N1CCCC1`, 9.5%.
Take `CC1(C(=O)N2CCOCC2)CN(Cc2ccccn2)CCO1` (configuration not stated): the cytotoxicity at 10 µM was 2.86%.
For `Cc1csc(C2CCCN(C(=O)c3cnc[nH]3)C2)n1` (configuration not stated), the cytotoxicity at 10 µM was -10.7%.
With `Cc1ocnc1C(=O)N(C)[C@@H]1CC[C@@H](n2ccnc2C)[C@@H]1O`, the cytotoxicity at 10 µM was determined as 0.642%.
To `CC(C)C[C@@H](CO)n1cc(-c2cnc(-c3ccco3)nc2)nn1` belongs -0.662%.
With `CSCC(C)NS(=O)(=O)c1ccc(C)c(N(C)C)c1` (configuration not stated) the figure was -3.25%.
